Source: PubChem BioAssay
CR mimetic SO = lowers age-related superoxide in aged yeast cells | superoxide response (% of plate mean), % at 10 µM | S. cerevisiae aged cells, superoxide DHE fluorescence; stronger effect = lower value | actives 0.18% (n = 330,000) | AID 2690;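 active = superoxide response under a set limit, about three screen SD below normal, cut at about 65% in these data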;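 also: yeast aged for seven days with compound at 30 °C before DHE staining; 100% = average MFI of all compound-treated wells on the plate with controls excluded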
Rce1 inhib = inhibitors of yeast Ras-converting enzyme | actives 0.27% (n = 290,000) | calls only | Q03530 | AID 2563 | yeast membranes, quenched prenylated peptide cleavage fluorescence;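 active = fall in fluorescence gain of 50% or more versus controls, with final raw signal at or below 3038400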;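 also: plate controls were neutral control wells for no effect and wells lacking membranes for full effect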
Target sequence (Q03530 whole entry, looked up): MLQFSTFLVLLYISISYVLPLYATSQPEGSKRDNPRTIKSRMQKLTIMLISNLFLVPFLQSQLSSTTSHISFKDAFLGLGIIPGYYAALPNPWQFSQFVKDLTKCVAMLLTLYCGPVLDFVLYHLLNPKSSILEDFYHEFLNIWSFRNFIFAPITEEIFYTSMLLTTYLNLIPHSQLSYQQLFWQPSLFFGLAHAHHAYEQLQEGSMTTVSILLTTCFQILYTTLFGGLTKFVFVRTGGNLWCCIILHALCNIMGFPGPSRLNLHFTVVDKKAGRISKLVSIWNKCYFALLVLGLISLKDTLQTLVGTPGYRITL
MIN6 prolif-1 = inducers of beta-cell replication in MIN6 cells | MIN6 cells proliferation, ATPlite luminescence, 48 h; cells starved in 0.2% serum; 100% = growth in 10% serum | proliferation, % at 10 µM | actives 0.29% (n = 330,000) | AID 2380;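 active = compounds whose signal lies at least 3.5 SD above the mean of all wells on their plate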;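 also: 0% = DMSO-treated cells in low-serum medium and 100% = 10% serum control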
NR1D1 modulator = modulators of human Rev-erb alpha DNA binding; P20393; actives 0.79% (n = 370,000); Rev-erbα–FITC-DNA binding, fluorescence polarization, 90 min; AID 1259318; activity, % at 10 µM;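 active = activity above about 14%, limit read from the data; passing the limit was not always enough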;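 also: 0% = DMSO wells with 35 nM protein and 100% = DMSO wells with 750 nM protein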
PG9 Ab binder = binds the HIV-1 gp120 antibody PG9; TR-FRET gp120-PG9 antibody binding; actives 0.43% (n = 360,000); inhibition, % at 6.7 µM; in the data active = inhibition above about 8.5%
UCH37 DUB inh = blocks the human deubiquitinase UCH37 | purified proteasome/UCH37, Ub-AMC cleavage fluorescence | actives 0.33% (n = 330,000) | Q9Y5K5 | inhibition, % (concentration not given with the values);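 active = mean inhibition over replicate wells above about 20%, limit read from the data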;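 also: 0% = compound-free wells with enzyme and 100% = wells lacking proteasome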
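Material: human UCH37 enzyme supplied as purified proteasome complex / Amount: 0.15 nM proteasome as dispensed / Buffer or medium: pH 7.4 Tris-HCl (50 mM) with ovalbumin, ATP-MgCl2, DTT / Times: preincubation 30 min, reaction 25 min, room temperature / Technique: AMC fluorescence from Ub-AMC cleavage, excitation 355 nm, emission 460 nm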
MIN6 prolif-2 = MIN6 beta-cell replication induction, confirmed; shares compounds with MIN6 prolif-1; MIN6 beta-cell proliferation, ATPlite luminescence, 48 h; cells kept in 0.2% serum; scaled between 0.2% and 10% serum; proliferation increase, % at 50 µM; 920 tested, under 10 active; AID 463095;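 active = proliferation increase above 40% at any of the four tested concentrations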
An asterisk follows results filed as active; i = inactive; x = no result given; + = active, no number. Rows were chosen to be rich in hits. Some 1.9% of all compounds tested hit in one or more screens of this group.

SMILES	CR mimetic SO	Rce1 inhib	MIN6 prolif-1	NR1D1 modulator	PG9 Ab binder	UCH37 DUB inh	MIN6 prolif-2
CC(=NNS(=O)(=O)c1ccc(Cl)cc1)c1cccc(O)c1	x	x	x	x	x	2	x
CCc1nnc(NC(=O)OCc2ccccc2)s1	113	i	6.0*	0	-2	1	-2
COc1cccc(-c2nnc3n2N=C(c2cc(OC)ccc2OC)CS3)c1	102	i	8.0*	-2	1	5	-4
Cc1cccc(NN=Cc2ccc(O)c(O)c2O)c1	x	x	x	x	x	7	x
CCOC(=O)CSc1nc2ccsc2c(=O)n1C1CCN(C(=O)OCC)CC1	112	i	1	-6	x	4	x
CC(NC(=O)OC(C)(C)C)C(=O)Oc1cc2oc(=O)cc(-c3ccccc3)c2cc1Cl (centres undefined)	174	i	5.9*	x	x	x	-6
CC(C)CC(=O)Nc1ccc2oc(-c3cccnc3)nc2c1	100	+	-3	-1	1	-195	x
C=CCNc1nc(N)c([N+](=O)[O-])c(NCc2ccccc2)n1	104	i	8.3*	x	x	3	2
COc1cc(C=NNc2ccc(S(N)(=O)=O)cc2[N+](=O)[O-])cc(OC)c1O	x	x	x	x	x	6	x
Cn1c(=O)c2c(nc(OCc3ccccc3)n2C)n(C)c1=O	109	i	16*	1	-3	5	5
O=C(NNC(=O)C1CCCO1)c1ccc(Cl)cc1 (centres undefined)	106	i	8.5*	x	0	0	-2
O=C1NC2(CCCCC2)C(=O)N1c1ccc(Cl)cc1	95	i	8.4*	6	0	0	2
CCOC(=O)C1CCCN(C2CC(=O)N(c3ccc(N4C(=O)CC(N5CCCC(C(=O)OCC)C5)C4=O)cc3)C2=O)C1 (centres undefined)	75	i	9.5*	2	0	0	-1
CC(C)CNC(=O)COC(=O)c1ccccc1SCC(=O)NCC(C)C	111	i	7.8*	-2	1	2	2
Nc1cc(=O)[nH]c(SCC(=O)c2ccc(F)cc2)n1	101	i	8.3*	1	-1	1	0
CC(=NOC(=O)c1ccc(Cl)c(Cl)c1)c1sc(C)nc1C	x	x	x	x	x	7	x
COc1ccc(Nc2nc(N(C)c3ccccc3)nc(N)c2[N+](=O)[O-])cc1	89	i	10*	3	-1	-1	4
Cc1ccc(C=NNC(=O)CSc2ccccn2)o1	x	x	x	x	x	3	x
COc1ccc(OC)c(NC(=O)c2ccc3c(c2)OCO3)c1	102	i	-2	0	-1	2	x
N/N=C/C(=N\Nc1ccc(Cl)cc1)C(=O)c1ccncc1	96	i	9.8*	-5	-2	x	0
CCOC(=O)c1cnc2ccc(C(=O)OC)cc2c1NCCc1ccc(OC)c(OC)c1	99	i	0.0*	1	-1	5	3
CC(=NNS(=O)(=O)c1ccccc1)c1ccc(Cl)cc1	x	x	x	x	x	0	x
COc1cc(C(=O)N/C(=C\c2cn(S(=O)(=O)N(C)C)c3ccccc23)C(=O)NCCCO)cc(OC)c1OC	104	i	8.6*	3	-1	5	-3
CCN1CCN(C(=O)C2CCN(S(=O)(=O)c3ccc(SC)cc3)CC2)CC1	107	i	16*	4	0	0	-1
O=c1c2c(O)cc(O)cc2oc2ccc(O)c(OC3OC(CO)C(O)C(O)C3OC3OC(CO)C(O)C(O)C3O)c12 (centres undefined)	x	x	x	x	x	16	x
SMILES	CR mimetic SO	Rce1 inhib	MIN6 prolif-1	NR1D1 modulator	PG9 Ab binder	UCH37 DUB inh	MIN6 prolif-2
CCNC(=O)/C=C/c1ccccc1[N+](=O)[O-]	112	i	2	1	-1	3	x
COc1ccccc1Cc1c(-c2ccc(OC)c(OC)c2)nc2c(C)cc(Br)cn12	x	x	x	6	-2	x	x
CC(=NNC(=O)c1cc(-c2cccnc2)nc2ccccc12)c1ccccc1O	x	x	x	x	x	2	x
Cc1cc(C)c(C#N)c(SCCS(=O)(=O)c2ccc(Cl)cc2)n1	93	i	-4	3	1	4	x
Cc1ccc(C(=O)O)cc1[N+](=O)[O-]	80	x	-3	2	-1	4	x
CC(=NNC(=S)NCCc1ccccc1)c1ccc(Cl)cc1Cl	x	x	x	x	x	2	x
COc1cc(C=NNC(=O)C2CC3C=CC2C3)ccc1O (centres undefined)	x	x	x	x	x	-5	x
O=C(N/N=C/c1cc2c(cc1Cl)OCO2)c1cccc(Br)c1	110	i	11*	0	0	x	-2
O=C(NN=Cc1cccc(O)c1)c1ccccc1O	x	x	x	x	x	4	x
CCC(NC(C)C)C(O)c1ccc(O)c2[nH]c(=O)ccc12 (centres undefined)	97	i	19*	x	x	4	0
CC(=O)c1cc(-c2ccccc2)n(CC(=O)NCc2ccccc2)c1C	x	x	x	-8	x	x	x
COc1ccccc1NC(=O)c1cc2ccc(O)cc2oc1=NO	x	x	x	x	x	2	x
CCOC(=O)c1c(NC(=O)C(C)N2CCN(S(=O)(=O)c3cccs3)CC2)sc2c1CCC(C)C2 (centres undefined)	105	i	5.5*	11	-1	x	-1
COc1ccc(S(=O)(=O)Cc2ccc(C(=O)NCCc3cc(OC)ccc3OC)o2)cc1	95	i	7.5*	3	0	7	1
CC(C)c1c(C(=O)N/N=C/C=C/c2ccccc2)nnn1-c1nonc1N	104	i	12*	2	-4	x	-6
Cc1ccc(S(=O)(=O)N(CC(O)CN2C(=O)NC(C)(C)C2=O)c2ccccc2)cc1 (centres undefined)	95	i	8.8*	2	0	-1	-1
CCOc1ncccc1C(=O)Nc1ccc(C)cn1	100	i	11*	-8	-1	1	2
COc1ccccc1CCN1CCCC(CN(C)Cc2ccc(OCCO)cc2)C1 (centres undefined)	85	i	5.8*	-2	-2	1	-6
Cc1coc2cc3oc(=O)cc(C)c3cc12	95	i	7.3*	-3	1	x	4
